# Shown are actives, neighbours in structure and some others; about 3.7% of the full set was active somewhere.
# KCNQ1 inh: blocks the human KCNQ1 potassium channel; B-score at 10 µM; hit rate 1.3% among 310,000; CHO-K1 KCNQ1, FluxOR thallium flux fluorescence; stronger effect = higher value; P51787; AID 2642;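 active = compounds whose thallium flux B-score, printed positive for inhibition, exceeds three library SD while starting fluorescence stays within three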;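 note: channel opened by potassium depolarization with thallium stimulus after 20 min compound exposure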
# KCNK3 block: human KCNK3 channel inhibition, primary screen; AID 602410; O14649; B-score at 10 µM; CHO-KCNK3 thallium flux, FluxOR fluorescence; stronger effect = lower value; hit rate 0.84% among 340,000;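 active = B-score under library mean minus 4 SD, starting fluorescence ratio at most library mean plus 5 SD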;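 note: more negative B-score means stronger inhibition of thallium flux through KCNK3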
# Kir21 block: Kir2.1 (mouse) channel inhibition; AID 1672; HEK293-Kir2.1, FluxOR thallium flux fluorescence; stronger effect = lower value; hit rate 0.85% among 310,000; B-score at 10 µM;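 active = fluorescence ratio B-score at or below minus 3 SD of library scores, with starting-brightness B-score within 2 SD, cut at about -4.2 in these data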;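 note: channel flux triggered by added potassium and thallium sulfate stimulus; B-score of peak minus minimum fluorescence over baseline after thallium stimulus; more negative B-score means stronger Kir2.1 block with less thallium influx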
# hERG protect: hERG (human) protection from proarrhythmic block; activation (rescue from dofetilide block), less the hit threshold, % at 10 µM; hit rate 0.51% among 310,000; Q12809; CHO-hERG, FluxOR thallium flux, dofetilide IC70 present;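 active = activation above the mean of controls blocked by dofetilide plus 5 SD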;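 note: thallium influx through hERG after potassium depolarization seen as dye fluorescence rise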
# KCNK9 block: inhibitors of human KCNK9 two-pore domain potassium channel. AID 488922. Q9NPC2. hit rate 1.2% among 310,000. B-score at 10 µM. HEK293 KCNK9, FluxOR thallium flux fluorescence; stronger effect = lower value;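 active = ratio B-score over 3 SD below the library mean, with starting fluorescence within 5 SD of its mean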;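 note: negative B-score means less thallium flux so channel inhibition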
# Target sequence (Q9NPC2 whole entry, looked up, the tested form may be a part): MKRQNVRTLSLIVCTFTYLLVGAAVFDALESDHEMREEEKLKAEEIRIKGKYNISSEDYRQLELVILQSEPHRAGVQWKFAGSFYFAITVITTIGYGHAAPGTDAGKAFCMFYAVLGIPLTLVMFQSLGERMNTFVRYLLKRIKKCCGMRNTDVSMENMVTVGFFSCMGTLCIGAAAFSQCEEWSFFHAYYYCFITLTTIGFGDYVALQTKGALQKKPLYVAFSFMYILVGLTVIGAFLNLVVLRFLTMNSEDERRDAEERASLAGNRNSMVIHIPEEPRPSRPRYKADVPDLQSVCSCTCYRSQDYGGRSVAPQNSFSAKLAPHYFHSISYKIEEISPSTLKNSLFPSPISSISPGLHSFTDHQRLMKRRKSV
# KCNQ1 act: potentiates or activates the human KCNQ1 potassium channel; CHO-K1 KCNQ1, thallium flux FluxOR fluorescence; stronger effect = higher value; B-score at 10 µM; hit rate 0.35% among 310,000; P51787;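 active = fluorescence ratio B-score, a plate-corrected score, at least three library SD, with initial intensity B-score within 5 SD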
#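 Doses: Single concentration per compound, DMSO matched to controls | Test system: KCNQ1-transfected CHO-K1 cells | Timing: 90 min dye loading and 20 min compound exposure, both at room temperature | Measured by: Kinetic FluxOR thallium fluorescence, 10-s 1-Hz baseline, 110-s post-stimulus read | Medium: Assay buffer with matched DMSO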
# KCNK9 block conf: confirmation of human KCNK9 potassium channel inhibitors; HEK293 KCNK9 cells, FluxOR thallium flux fluorescence; hit rate 43% among 4,900; AID 492992; inhibition, % at 10 µM; shares compounds with KCNK9 block;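 active = thallium signal inhibited by more than 5 SD of the compound-free buffer control wells, on both duplicate plates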;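 note: 0% = assay buffer control wells without compound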
# Kir21 sel: tests whether KCNK9 modulators also affect mouse Kir2.1 | AID 492993 | Kir2.1 cells, FluxOR thallium flux fluorescence | inhibition, % at 10 µM | hit rate 4% among 4,900 | shares compounds with KCNK9 block;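 active = thallium signal drop more than 5 SD beyond the mean of the no-compound control wells, seen in both duplicate plates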;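 note: signal is fluorescence rise after thallium addition divided by baseline fluorescence; plate controls were assay buffer only for no effect and full block by chlorpromazine control for full effect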
# KCNK9 uninduced: non-induced cell nonspecific activity of KCNK9 modulators; shares compounds with KCNK9 block; hit rate 40% among 4,900; non-induced KCNK9-HEK293, FluxOR thallium flux; inhibition, % at 10 µM; AID 492997;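 active = thallium signal drop beyond 5 SD of the untreated control mean, on both duplicate plates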;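 note: plate controls were buffer only IC0 wells for no effect and SID17386958 at its maximal inhibitory level for full effect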
# * = called active by the depositor; i = inactive; . = no result shown.
SMILES,KCNQ1 inh,KCNK3 block,Kir21 block,hERG protect,KCNK9 block,KCNQ1 act,KCNK9 block conf,Kir21 sel,KCNK9 uninduced
CCCCn1c(N)c(N(CCOC)C(=O)c2ccco2)c(=O)[nH]c1=O,i,i,-0.05,-7,i,i,.,.,.
CCCCn1c(-c2cccc3ccccc23)nc2cc3[nH]c(=O)c(C(C)C)nc3cc21,i,i,-0.91,-7,-11*,i,54%*,i,i
O=C(O)c1ccccc1N/N=C/c1cc(Br)cc(Br)c1O,6*,i,-0.77,-13,i,i,i,i,i
COc1cc(NC(=O)COc2ccc(Cl)cc2)ccc1NC(=O)C(C)C,i,i,0.33,2,i,i,.,.,.
COc1ccc(/C=C2\SC(=O)N(CCNC(=O)C3=COCCO3)C2=O)cc1,i,i,0.18,-15,i,i,.,.,.
Cc1ccc(C(=O)CSc2nc(-c3ccccc3)ccc2C#N)cc1,i,i,-1.1,-10,i,i,.,.,.
OC(CSc1ccccc1Cl)CN1CCN(c2ccccc2F)CC1 (stereo not drawn),i,i,-0.07,-17,i,i,i,i,i
CCOc1ccccc1N1CCN(S(=O)(=O)c2ccc(Cl)s2)CC1,i,i,0.92,-7,i,i,i,i,i
CCOCCOC(=O)COC(=O)c1ccccc1NC(=O)c1ccccc1,i,i,-1.8,-13,i,i,i,i,i
Cc1ccc(SCC(=O)N(Cc2nc(-c3ccccc3)no2)C(C)C)cc1,i,i,0.01,-9,i,i,i,i,28%*
Cc1ccccc1Nc1ncnc2c1cnn2-c1ccccc1,i,i,-0.67,-11,-9.5*,i,i,i,i
CCOc1ccccc1CNC(=O)c1cc2oc3ccccc3c2n1CC,i,i,-0.54,-11,-9.1*,i,50%*,i,30%*
CC(Oc1ccc(Br)cc1)c1nc2c3ccccc3nc(=S)n2[nH]1 (stereo not drawn),i,i,0.37,0,i,10*,i,i,i
c1ccc(COc2ccccc2CNC2CCCC2)cc1,i,i,-2.9,-14,i,i,.,.,.
Cc1ccc(N2C(=O)c3ccccc3C2C(=O)c2ccc(O)cc2O)cc1 (stereo not drawn),i,i,0.92,-2,i,i,.,.,.
CCOC(=O)C(CSCc1ccccc1)NC(=O)OC(C)(C)C (stereo not drawn),i,i,-4.3*,-6,i,i,i,i,i
COc1c(CC=C(C)C)cc(C2CC(=O)c3c(O)cc(O)cc3O2)c(CC=C(C)C)c1O (stereo not drawn),i,.,0.01,-5,-11*,i,67%*,i,50%*
ON=C1CCCCCCCC1,.,i,.,.,.,.,.,.,.
Cc1ccccc1CSCc1nc2ccccc2[nH]1,i,i,-0.07,-8,i,i,.,.,.
Cc1ccc(OCC(=O)N(C)CC(=O)N(CC(C)C)c2c(N)n(CC(C)C)c(=O)[nH]c2=O)c(C)c1,i,i,0.49,-19,i,i,.,.,.
O=C(Nc1cccc(Oc2ccc(C(=O)O)c(C(=O)O)c2)c1)c1ccc(-c2ccccc2)cc1,i,i,-2.4,-10,i,i,.,.,.
O=c1oc(-c2ccccc2)nc2c1C1(CCCCC1)Cc1ccccc1-2,i,i,-0.03,-8,i,i,.,.,.

# High-throughput results deposited in PubChem by Johns Hopkins Ion Channel Center.
